Screening results deposited in PubChem by Broad Institute.
In the library only some 2.2% were active in any assay of this set; here they are far more common.
ERAP1 HTS inh: human ERAP1 aminopeptidase inhibitors, primary screen, biochemical, single point, plate reader; AID 652197, 2013; recombinant ERAP1, Leu-AMC fluorescence, 60 min; inhibition, % at 10.7 µM; 340,000 compounds, 0.15% hits; Endoplasmic reticulum aminopeptidase 1 (Homo sapiens), Q9NZ08;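 active = mean replicate inhibition of at least 30%, or all replicates individually reaching that 30% level; inactive = mean below 30% and not every replicate reaching it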
Target sequence (Q9NZ08 whole entry, looked up): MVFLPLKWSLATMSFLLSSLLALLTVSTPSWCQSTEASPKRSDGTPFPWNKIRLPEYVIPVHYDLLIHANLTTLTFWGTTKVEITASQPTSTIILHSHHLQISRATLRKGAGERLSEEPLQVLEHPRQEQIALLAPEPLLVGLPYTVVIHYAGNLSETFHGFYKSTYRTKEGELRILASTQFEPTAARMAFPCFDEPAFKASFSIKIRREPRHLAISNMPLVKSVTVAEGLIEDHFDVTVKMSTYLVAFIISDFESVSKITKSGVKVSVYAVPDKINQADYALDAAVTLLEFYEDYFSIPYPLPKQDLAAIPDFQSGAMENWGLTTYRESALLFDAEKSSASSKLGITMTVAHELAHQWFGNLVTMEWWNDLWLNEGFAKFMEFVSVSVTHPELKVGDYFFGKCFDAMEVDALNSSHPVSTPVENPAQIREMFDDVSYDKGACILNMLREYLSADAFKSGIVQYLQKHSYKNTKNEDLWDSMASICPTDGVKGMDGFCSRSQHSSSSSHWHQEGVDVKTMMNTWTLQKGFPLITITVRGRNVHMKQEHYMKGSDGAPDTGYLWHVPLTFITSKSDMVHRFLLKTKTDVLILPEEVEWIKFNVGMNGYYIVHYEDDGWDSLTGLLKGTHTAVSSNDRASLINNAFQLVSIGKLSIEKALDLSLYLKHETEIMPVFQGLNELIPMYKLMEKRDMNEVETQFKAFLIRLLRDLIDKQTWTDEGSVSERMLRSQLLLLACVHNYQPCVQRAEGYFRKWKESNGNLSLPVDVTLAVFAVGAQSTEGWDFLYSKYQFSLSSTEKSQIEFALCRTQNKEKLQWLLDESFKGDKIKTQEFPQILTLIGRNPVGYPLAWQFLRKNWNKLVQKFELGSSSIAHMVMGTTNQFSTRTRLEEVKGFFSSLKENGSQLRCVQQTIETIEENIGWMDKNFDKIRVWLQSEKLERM
FN deposition inh: inhibitors of fibronectin matrix deposition, primary screen, AH1F cells, Alexa488-fibronectin fluorescence, plate reader; AH1F fibroblasts, overnight; inhibition, % at 12.6 µM; 350,000 compounds, 0.086% hits; AID 743247, 2014;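 active = mean inhibition across replicates of 30% or more, regardless of how many single replicates reach that level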
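Test system: AH1F fibroblast monolayer depositing Alexa488-labelled fibronectin into matrix. Input: 10000 cells per well. Technique: fluorescence, ex 485 nm, em 525 nm. Buffer or medium: DMEM plus 2% serum, read in PBS. Timing: 1 h cell adhesion before compound, then overnight fibronectin incubation. Compound: single dose, pinned. Read-out basis: inhibition from reduced deposited-fibronectin fluorescence.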
FGF22 binding: binders of human FGF22 protein, primary screen, FGF22 synaptogenesis inhibitor project, biophysical, thermal shift, single point | Fibroblast growth factor 22 (Homo sapiens), Q9HCT0 | recombinant FGF22 thermal shift, SYPRO orange fluorescence; percent of sucrose octasulfate shift, DMSO zero | activity (Tm shift, normalised), % at 9.99 µM | 340,000 compounds, 1.5% hits | AID 651658, 2012;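 active = mean Tm shift, scaled 0 neutral to 100 positive control, at about 1.3% or above, every replicate too, limit read from the data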
PGC1a acetyl inh: inhibitors of PGC1a acetylation signal, primary screen, cell-based, U2OS, AlphaScreen, inhibitor mode. AID 651687, 2012. 350,000 compounds, 0.17% hits. inhibition, % at 15.6 µM. AlphaScreen anti-acetyl-lysine; with virally co-expressed GCN5 acetyltransferase;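 active = every replicate shows inhibition of at least 40%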
SIRT5 inh: SIRT5 desuccinylase inhibitors, primary screen, biochemical, fluorescence imaging, single point, set 5. 330,000 compounds, 1.1% hits. AID 652115, 2013. Purified SirT5, succinyl-peptide AMC, trypsin-coupled fluorescence. inhibition, % at 15 µM; in the data active = inhibition above about 15%
Of the large screens only hits and unclear results are named; the others gave an inactive call.

O=C(NNC(=S)Nc1ccc(F)c(Cl)c1)c1ccccc1Br	FGF22 binding 2.1 (no result: FN deposition inh)
Cc1ccc2nc(SCC(=O)Nc3cc(C)on3)c(C)cc2c1	none
C[C@H]1CN([C@@H](C)CO)C(=O)c2cc(-c3ccccc3)cnc2O[C@@H]1CN(C)C(=O)Cc1ccccn1	none
CC(=O)N(c1ccccc1C)C1CCCC1	none
O=C(CSc1nnc(COc2ccccc2)o1)N1CCOCC1	SIRT5 inh 22.7 (no result: PGC1a acetyl inh)
C[C@@H]1CCCCO[C@H](CN(C)CC2CCCCC2)[C@H](C)CN([C@@H](C)CO)C(=O)c2cc(NC(=O)Nc3ccc4c(c3)OCO4)ccc2O1	none (no result: FN deposition inh)
Cc1cc2cc(CNC(=O)Cc3ccc([N+](=O)[O-])cc3)ccc2n1C	FGF22 binding 43.5 (no result: PGC1a acetyl inh)
CCc1n[nH]c(=S)n1N=C1CCC(C)CC1 (stereo not given)	FGF22 binding 43
Fc1cccc(F)c1-c1nc(-c2ccncc2)no1	SIRT5 inh 20 (no result: PGC1a acetyl inh)
COc1ccc(S(=O)(=O)N(C)C[C@H]2OCCCC[C@@H](C)Oc3ccc(NC(=O)Nc4cccc5ccccc45)cc3C(=O)N([C@@H](C)CO)C[C@@H]2C)cc1	FGF22 binding 1.3 (no result: FN deposition inh)
CC(=O)c1ccc2c(c1)C1C=CCC1C(c1ccc(S(=O)(=O)N3CCOCC3)cc1)N2 (stereo not given)	none (no result: ERAP1 HTS inh, FGF22 binding, PGC1a acetyl inh, SIRT5 inh)
CCOC(=O)c1ccc(NC(=O)c2c(NC(=O)CCC(=O)O)sc3c2CCCCC3)cc1	FGF22 binding 44 (no result: FN deposition inh)
CC(C)(C)C(=O)/C=c1\s/c(=C\c2ccc(-c3ccc([N+](=O)[O-])cc3)o2)c(=O)n1CC(=O)NC(N)=O	FGF22 binding 43.9 (no result: PGC1a acetyl inh)
Cc1ccc(S(=O)(=O)N(C)C[C@H]2Oc3ccc(NC(=O)Nc4c(C)noc4C)cc3CC(=O)N([C@H](C)CO)C[C@H]2C)cc1	none (no result: FN deposition inh)
COC(=O)c1ccc(COc2ccccc2/C=C(\C#N)C(=O)Nc2ccc(C)cc2C)cc1	ERAP1 HTS inh 37.3
O=C(Nc1ccc(F)cc1)N1CC(=O)N2[C@H](C1)[C@H](c1ccc(-c3cccc(F)c3)cc1)[C@@H]2CO	none (no result: SIRT5 inh)
COc1ccc(/C=C/C(=O)NNC(=O)c2cc(C)oc2C)cc1	SIRT5 inh 23 (no result: PGC1a acetyl inh)
C[C@@H]1CN([C@@H](C)CO)C(=O)c2cc(NS(=O)(=O)c3cccs3)ccc2O[C@@H]1CN(C)Cc1ccc(Cl)c(Cl)c1	SIRT5 inh 17.6 (no result: FN deposition inh)
Nc1ncnc2c1ncn2C1O[C@H](CO)[C@@H](O)[C@@H]1O (stereo not given in full)	none
CCCNC(=O)Nc1ccc2c(c1)C(=O)N(C)[C@@H]1CC[C@@H](CC(=O)NCC3CCCCC3)O[C@@H]1CO2	none
C[C@@H]1CN([C@@H](C)CO)C(=O)c2cc(C#CCc3ccccc3)cnc2O[C@@H]1CN(C)Cc1cccc(F)c1	none
C[C@@H]1CCCCO[C@H](CN(C)Cc2ccc(C(F)(F)F)cc2)[C@H](C)CN([C@H](C)CO)C(=O)c2cc(NS(=O)(=O)c3ccccc3)ccc2O1	none (no result: FGF22 binding)
COc1ccc(CN(C)C[C@H]2Oc3c(NC(=O)Nc4ccc(F)cc4)cccc3C(=O)N([C@@H](C)CO)C[C@@H]2C)cc1	SIRT5 inh 30 (no result: FN deposition inh)
C[C@@H]1CN([C@@H](C)CO)C(=O)c2cc(/C=C/c3ccccc3)cnc2O[C@H]1CN(C)C(=O)C1CC1	none (no result: ERAP1 HTS inh, FGF22 binding, SIRT5 inh)
O=C(Nc1ccccc1)c1ccc(Cn2cc(C(F)(F)F)ccc2=O)cc1	none (no result: ERAP1 HTS inh, FGF22 binding, SIRT5 inh)
O=C(Oc1ccc(F)cc1)c1ccc2c(=O)n3c(nc2c1)CCC3	ERAP1 HTS inh 32.5 (no result: PGC1a acetyl inh)
CCCC#Cc1ccc2c(c1)O[C@@H](CN(C)C(=O)CN(C)C)[C@H](C)CN([C@H](C)CO)S2(=O)=O	none
Cc1cccc(S(=O)(=O)N2CCCCN3[C@H](C2)[C@H](c2ccc(-c4ccccc4)cc2)[C@@H]3CO)c1	none (no result: FN deposition inh)
Cc1noc(C)c1NC(=O)Nc1cccc2c1O[C@H](CN(C)Cc1ccc(Oc3ccccc3)cc1)[C@H](C)CN([C@@H](C)CO)C2=O	PGC1a acetyl inh 100
O=C(Cc1ccc([N+](=O)[O-])cc1)NCc1ccccn1	FGF22 binding 43.4
Cc1ccc(NC(=O)CN(C)C(=O)c2ccc(NC(=O)CC3SC(N4CCCC4)=NC3=O)cc2)cc1 (stereo not given)	FGF22 binding 44.3 (no result: PGC1a acetyl inh)
O=C(NCc1ccccn1)c1ccc([N+](=O)[O-])cc1	none (no result: FN deposition inh, PGC1a acetyl inh)
CC(C)=CC(=O)Nc1ccc(OCc2ccccc2)cc1	FGF22 binding 73.6
CN(C)S(=O)(=O)c1ccc(C(=O)Nc2nc(-c3cc4ccccc4o3)cs2)cc1	none
COCC(=O)N1[C@H](CO)[C@H](c2ccccc2)C12CN(C(=O)c1cccnc1)C2	none (no result: FN deposition inh)
Cc1ccc(/C=C2\SC(=O)N(CCC(=O)N3CCN(C)CC3)C2=O)cc1	none (no result: PGC1a acetyl inh)
O=C(Nc1ccccc1)[C@@H]1[C@@H](CO)[C@@H]2Cn3c(cccc3=O)[C@@H]2N1CC1CCOCC1	none (no result: FN deposition inh, FGF22 binding)
CN1CCN(C(=O)c2ccc(-n3cccn3)nc2)CC1	FGF22 binding 43.4
CC1CCC(N2CCNCC2)CC1 (stereo not given)	FGF22 binding 43.7 (no result: PGC1a acetyl inh)
CCN(CC)S(=O)(=O)c1cccc(C(=O)c2c(C)cc3ccccn23)c1	FGF22 binding 43.2 (no result: PGC1a acetyl inh)
Cc1ccc(S(=O)(=O)Nc2ccc3c(c2)C(=O)N([C@H](C)CO)C[C@H](C)[C@H](CN(C)C(=O)c2ccccc2)OCCCC[C@H](C)O3)cc1	none (no result: FGF22 binding)
O=C1NC(c2ccc(-c3ccccc3[N+](=O)[O-])o2)C(C(=O)c2ccccc2)C(O)(C(F)(F)F)N1 (stereo not given)	FGF22 binding 43
C[C@@H]1CN([C@H](C)CO)C(=O)c2cc(NS(=O)(=O)c3cn(C)cn3)ccc2O[C@H]1CN(C)CC1CCCCC1	SIRT5 inh 17.0
CCc1cc(C(=O)N2CCCC(CCC(=O)N3CCN(c4ccccn4)CC3)C2)no1 (stereo not given)	none (no result: FN deposition inh)
COc1cccc(NC(=O)N(C)C[C@@H]2Oc3cc(-c4ccccc4F)ccc3S(=O)(=O)N([C@H](C)CO)C[C@H]2C)c1	none
C[C@@H]1CN([C@@H](C)CO)C(=O)c2cc(NS(=O)(=O)c3ccc(F)cc3)ccc2O[C@@H](C)CCCCO[C@@H]1CN(C)C(=O)Nc1ccccc1	none (no result: ERAP1 HTS inh, SIRT5 inh)
